Data on four molecules can be found in ChEMBL document CHEMBL4028861, “Selective Nonsteroidal Glucocorticoid Receptor Modulators for the Inhaled Treatment of Pulmonary Diseases” (J Med Chem, 2017).

A word on the chromatographic logD: it is a lipophilicity value derived from retention on a column. A low value points to lower lipophilicity. What is called clearance is the rate of elimination divided by the concentration. A high value points to efficient removal. Broadly, the bioavailability is dose-corrected exposure relative to a reference, in per cent. High values mean much systemic uptake, low ones little systemic uptake. In general, AUC(0-inf) refers to the area under the concentration-time curve extrapolated to infinity. The MRT is a mean duration of stay, worked out from the concentration-time curve. In general, Cmax refers to the maximum level reached in the sampled fluid or tissue.

≈ marks a conversion by molar mass, not a printed value.

The nature of data set [1]: Drug degradation in human hepatocytes assessed as 5-hydroxy-indazole formation at 10 uM up to 120 mins by LC-MS/MS analysis. The format is ADME, cell-based, Hepatocyte. Conditions: 2 h.
Data set [2] is described as follows: Drug degradation in rat hepatocytes assessed as 5-hydroxy-indazole formation at 10 uM up to 120 mins by LC-MS/MS analysis. Conditions: 2 h. The class given is ADME, cell-based, Hepatocyte.
The nature of data set [3]: Drug degradation in dog hepatocytes assessed as 5-hydroxy-indazole formation at 10 uM up to 120 mins by LC-MS/MS analysis. The class given is ADME, cell-based, Canis lupus familiaris, Hepatocyte. Conditions: 2 h.
A short description of data set [4]: Drug degradation in human hepatocytes at 10 uM up to 120 mins by LC-MS/MS analysis. The class given is ADME, cell-based, Hepatocyte. Conditions: 2 h.
Data set [5] is described as follows: Drug degradation in rat hepatocytes at 10 uM up to 120 mins by LC-MS/MS analysis. The class given is ADME, cell-based, Hepatocyte. Conditions: 2 h.
Data set [6] can be described thus: Drug degradation in dog hepatocytes at 10 uM up to 120 mins by LC-MS/MS analysis. The format is ADME, cell-based, Canis lupus familiaris, Hepatocyte. To be noted: 2 h.
A short description of data set [7]: Intrinsic clearance in human hepatocytes assessed per million cells. Conditions: read-out: CLH. The class given is ADME, cell-based, Hepatocyte.
The nature of data set [8]: Lipophilicity, log D of the compound by chromatography. The class given is physicochemical.
Data set [9] can be described thus: Intrinsic clearance in Wistar Han rat hepatocytes assessed per 10^6 cells. The class given is ADME, cell-based, Hepatocyte. To be noted: read-out: CLH.
Data set [10] is described as follows: Clearance in Wistar Han rat at 1 umol/kg, iv administered as bolus dose by LC-MS/MS analysis. The class given is ADME, organism-based. To be noted: in vivo.
A short description of data set [11]: Volume of distribution at steady state in Wistar Han rat at 1 umol/kg, iv administered as bolus dose by LC-MS/MS analysis. Conditions: in vivo, read-out: Vdss. The class given is ADME, organism-based.
A short description of data set [12]: Terminal half life in Wistar Han rat 1 umol/kg, iv administered as bolus dose by LC-MS/MS analysis. The format is ADME, organism-based. To be noted: in vivo, read-out: beta t1/2 (converted).
A short description of data set [13]: Oral bioavailability in Wistar Han rat administered via gavage by LC-MS/MS analysis. The format is ADME, organism-based. To be noted: in vivo.
Data set [14] relates to Lung. Kind of data set: Drug uptake in Wistar Han rat lung at 0.1 umol/kg, administered via intratracheal instillation after 4 hrs by LC-MS/MS analysis. The class given is ADME, tissue-based. Conditions: in vivo, inhaled_or_intranasal.
The subject of data set [15] is Lung. Kind of data set: Drug uptake in Wistar Han rat lung at 0.1 umol/kg, administered via intratracheal instillation after 24 hrs by LC-MS/MS analysis. Conditions: in vivo, inhaled_or_intranasal. The format is ADME, tissue-based.
A short description of data set [16]: AUC (0 to infinity) in Wistar Han rat lung at 0.1 umol/kg, administered via intratracheal instillation by LC-MS/MS analysis. The format is ADME, tissue-based. To be noted: inhaled or intranasal. Set-up: dose 0.1 umol/kg, time infinity.
The nature of data set [17]: Apparent terminal half life in Wistar Han rat lung at 0.1 umol/kg, administered via intratracheal instillation by LC-MS/MS analysis. Conditions: inhaled or intranasal, read-out: betat1/2(app) (converted). The format is ADME, tissue-based.
Data set [18] can be described thus: Mean residence time in Wistar Han rat lung at 0.1 umol/kg, administered via intratracheal instillation by LC-MS/MS analysis. The class given is ADME, tissue-based. To be noted: inhaled or intranasal.
The nature of data set [19]: Cmax in Wistar Han rat plasma at 0.1 umol/kg, administered via intratracheal instillation by LC-MS/MS analysis. Set-up: dose 0.1 umol/kg. To be noted: inhaled or intranasal. The format is ADME.
Data set [20] can be described thus: Thermodynamic solubility of the compound in human intestinal fluid. The format is physicochemical. To be noted: read-out: Therm_solubility.
Data set [21] deals with Lung. The experiment in a line: Drug uptake in Wistar Han rat lung at 0.1 umol/kg, administered as dry powder inhalation after 4 hrs by LC-MS/MS analysis. The format is ADME. To be noted: in vivo, inhaled_or_intranasal.
Data set [22] has as its system Lung. The experiment in a line: Drug uptake in Wistar Han rat lung at 0.1 umol/kg, administered as dry powder inhalation after 24 hrs by LC-MS/MS analysis. The class given is ADME, tissue-based. To be noted: in vivo, inhaled_or_intranasal.
Data set [23] can be described thus: AUC (0 to infinity) in Wistar Han rat lung at 0.1 umol/kg, administered as dry powder inhalation by LC-MS/MS analysis. The class given is ADME. Set-up: dose 0.1 umol/kg, route respiratory (INHALATION), time infinity. To be noted: inhaled or intranasal.
The nature of data set [24]: Apparent terminal half life in Wistar Han rat lung at 0.1 umol/kg, administered as dry powder inhalation by LC-MS/MS analysis. The class given is ADME. Conditions: inhaled or intranasal, read-out: betat1/2(app) (converted).
Data set [25] in a line: Mean residence time in Wistar Han rat lung at 0.1 umol/kg, administered as dry powder inhalation by LC-MS/MS analysis. The format is ADME, tissue-based. To be noted: inhaled or intranasal.
Data set [26] can be described thus: Cmax in Wistar Han rat plasma at 0.1 umol/kg, administered as dry powder inhalation by LC-MS/MS analysis. The class given is ADME. Set-up: dose 0.1 umol/kg, route respiratory (INHALATION). Conditions: inhaled or intranasal.
The next data set has as its system Rattus norvegicus. The experiment in a line: Toxicity in inhaled CRL:CD Sprague Dawley rat model of sephadex induced lung edema assessed as induction of thymic involution administered once per day for 4 days. Conditions: in vivo, inhaled_or_intranasal, 96 h. In short, it runs like this:
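Thymic involution scored in the same Sephadex-challenged rats dosed by inhalation, as a sensitive marker of systemic GR agonism.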

Regarding `O=[14C](N[C@@H]1CCOC1)c1cccc(-n2ncc3cc(OS(=O)(=O)O)ccc32)c1`, the Drug metabolism result in [1], in data set [2] and in data set [3] was “Metabolite_Detected” throughout.

In the case of `C[C@H](NC(=O)C(C)(F)F)[C@H](Oc1ccc2c(cnn2-c2cccc([14C](=O)N[C@@H]3CCOC3)c2)c1)c1ccc2c(c1)OCCO2`, the Drug degradation entry in [4], in data set [5] and in data set [6] was “Metabolite_Detected” throughout. Besides, the Drug metabolism entry in [1], in data set [2] and in data set [3] was “Metabolite_Detected” in each case.

For the molecule `C[C@H](NC(=O)C(C)(F)F)[C@H](Oc1ccc2c(cnn2-c2ccc(F)cc2)c1)c1ccc2c(c1)OCCO2`, the hepatocyte CLint in data set [7] was determined as 28 µL/min/1e6 cells; in data set [9], 22 µL/min/1e6 cells. The chromatographic logD in [8] was determined as 5.5. Further, in data set [10], the clearance was 42 mL/min/kg. In addition, the Vd in data set [11] is 10 L/kg. Moreover, the half-life in data set [12] is 7.4 h; in data set [17] it was 8.9 h. The molecule further displayed a bioavailability in data set [13] of 11%. Besides, the Drug uptake turned out to be 4.5 %ID with Lung [14] and 0.8 %ID in the data set with Lung [15]. This molecule yielded an AUC(0-inf) in data set [16] of 12 µM·h. For the same molecule, the MRT in [18] is 8.8 h. In [19], the Cmax worked out at 30 nM.

As to `COc1cccc([C@@H](Oc2ccc3c(cnn3-c3ccc(F)cc3)c2)[C@H](C)NC(=O)C(F)(F)F)c1` [AZD-5423], the hepatocyte CLint in data set [7] was 16 µL/min/1e6 cells; in [9], 13 µL/min/1e6 cells. In data set [8], this molecule yielded a chromatographic logD of 6. The molecule further yielded a clearance in [10] of 38 mL/min/kg. In data set [11], the Vd was 23 L/kg. Besides, the half-life is 4.7 h in data set [12] and 7.5 h in data set [24]. Besides, the bioavailability in data set [13] worked out at 37%. In data set [20], the solubility thermodynamic was 12 µM (≈ 5.85 µg/mL). Besides, the Drug uptake with Lung [21] was 0.7 %ID; with Lung [22], 0 to 0.4 %ID; in the data set on Lung [14], 1 %ID. This molecule also yielded an AUC(0-inf) in data set [23] of 18 µM·h. In data set [25], the MRT was 1.5 h. This molecule also gave a Cmax in data set [26] of 122 nM. Also, in the data set on Rattus norvegicus, the ED25 came to 4.6 µg/kg.
